Kir21 block: Kir2.1 (mouse) channel inhibition. P35561. HEK293-Kir2.1, FluxOR thallium flux fluorescence; hits give low values. B-score at 10 µM. 0.85% of 310,000 active;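 active means fluorescence ratio B-score at or below minus 3 SD of library scores, with starting-brightness B-score within 2 SD, cut at about -4.2 in these data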;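 further: channel flux triggered by added potassium and thallium sulfate stimulus; B-score of peak minus minimum fluorescence over baseline after thallium stimulus; more negative B-score means stronger Kir2.1 block with less thallium influx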
KCNK3 inh: human KCNK3 channel inhibition, primary screen; O14649; CHO-KCNK3 thallium flux, FluxOR fluorescence; hits give low values; B-score at 10 µM; 0.84% of 340,000 active; AID 602410;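 active means B-score under library mean minus 4 SD, starting fluorescence ratio at most library mean plus 5 SD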;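 further: more negative B-score means stronger inhibition of thallium flux through KCNK3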
Target sequence (O14649 whole entry, looked up): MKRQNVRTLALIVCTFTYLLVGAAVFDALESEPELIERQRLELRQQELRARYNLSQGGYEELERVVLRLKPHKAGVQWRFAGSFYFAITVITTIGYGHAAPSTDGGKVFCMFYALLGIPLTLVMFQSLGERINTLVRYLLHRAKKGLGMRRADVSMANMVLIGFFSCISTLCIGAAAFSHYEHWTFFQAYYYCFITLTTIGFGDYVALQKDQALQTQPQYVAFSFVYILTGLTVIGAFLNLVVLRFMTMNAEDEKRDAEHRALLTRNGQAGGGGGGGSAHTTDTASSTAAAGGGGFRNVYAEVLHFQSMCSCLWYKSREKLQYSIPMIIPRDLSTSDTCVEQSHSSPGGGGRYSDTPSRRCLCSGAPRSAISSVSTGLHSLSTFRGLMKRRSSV
KCNQ1 inh: human KCNQ1 channel inhibition; 1.3% of 310,000 active; AID 2642; CHO-K1 KCNQ1, FluxOR thallium flux fluorescence; hits give high values; P51787; B-score at 10 µM;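 active means compounds whose thallium flux B-score, printed positive for inhibition, exceeds three library SD while starting fluorescence stays within three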;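 further: channel opened by potassium depolarization with thallium stimulus after 20 min compound exposure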
hERG protect: hERG (human) protection from proarrhythmic block | CHO-hERG, FluxOR thallium flux, dofetilide IC70 present | activation (rescue from dofetilide block), less the hit threshold, % at 10 µM | 0.51% of 310,000 active | AID 1511;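 active means activation above the mean of controls blocked by dofetilide plus 5 SD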;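 further: thallium influx through hERG after potassium depolarization seen as dye fluorescence rise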
KCNK9 block: human KCNK9 channel inhibition | Q9NPC2 | HEK293 KCNK9, FluxOR thallium flux fluorescence; hits give low values | B-score at 10 µM | 1.2% of 310,000 active | AID 488922;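 active means ratio B-score over 3 SD below the library mean, with starting fluorescence within 5 SD of its mean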;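 further: negative B-score means less thallium flux so channel inhibition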
KCNQ1 pot: potentiates or activates the human KCNQ1 potassium channel. P51787. CHO-K1 KCNQ1, thallium flux FluxOR fluorescence; hits give high values. B-score at 10 µM. 0.35% of 310,000 active;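 active means fluorescence ratio B-score, a plate-corrected score, at least three library SD, with initial intensity B-score within 5 SD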
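Test system: CHO-K1 cells stably expressing KCNQ1 / Medium: assay buffer / Also added: depolarizing K+/Tl+ stimulus, K2SO4 and Tl2SO4 each 12.5 mM in 5x stock / Incubation: 90 min dye loading and 20 min compound exposure, both at room temperature / Signal: thallium influx via FluxOR fluorescence, kinetic imaging / Evaluation: B score of baseline-normalized fluorescence ratio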
KCNK9 inh conf: confirmation of human KCNK9 potassium channel inhibitors; shares compounds with KCNK9 block; 43% of 4,900 active; HEK293 KCNK9 cells, FluxOR thallium flux fluorescence; inhibition, % at 10 µM; AID 492992;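 active means thallium signal inhibited by more than 5 SD of the compound-free buffer control wells, on both duplicate plates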;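 further: 0% = assay buffer control wells without compound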
Kir21 sel: mouse Kir2.1 off-target activity of KCNK9 modulators; shares compounds with KCNK9 block; Kir2.1 cells, FluxOR thallium flux fluorescence; inhibition, % at 10 µM; 4% of 4,900 active; AID 492993;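 active means thallium signal drop more than 5 SD beyond the mean of the no-compound control wells, seen in both duplicate plates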;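 further: signal is fluorescence rise after thallium addition divided by baseline fluorescence; plate controls were assay buffer only for no effect and full block by chlorpromazine control for full effect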
KCNK9 uninduced: non-induced cell nonspecific activity of KCNK9 modulators. shares compounds with KCNK9 block. non-induced KCNK9-HEK293, FluxOR thallium flux. inhibition, % at 10 µM. 40% of 4,900 active;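 active means thallium signal drop beyond 5 SD of the untreated control mean, on both duplicate plates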;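 further: plate controls were buffer only IC0 wells for no effect and SID17386958 at its maximal inhibitory level for full effect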
* marks the source's active call; other numbers are inactive results; i = inactive; . = no result given. An excerpt weighted towards active compounds, which were near 3.7% of everything screened.

SMILES | Kir21 block | KCNK3 inh | KCNQ1 inh | hERG protect | KCNK9 block | KCNQ1 pot | KCNK9 inh conf | Kir21 sel | KCNK9 uninduced
CSCCC(NC(=O)COc1ccccc1)C(=O)N1CC(C)CC(C)C1 (stereo not drawn) | . | i | . | . | . | . | . | . | .
Cc1cc(NC(=O)/C=C/c2ccccc2Cl)n(-c2nc3ccccc3[nH]2)n1 | -1.8 | i | i | -8 | -9.1* | i | i | i | 26%*
Cc1cccc(-n2cc(CN3CCN(c4ccccn4)CC3)c(-c3cccc(F)c3)n2)c1 | -1.3 | i | i | -9 | i | i | . | . | .
CCCCCCCn1c2c(c(=N)c3c1CCC3)CCCC2 | -6.5* | i | 6* | -28 | -9.9* | i | 70%* | 78%* | 36%*
O=C(NCCCCc1ccccc1)C12CN(Cc3ccccc3)CC1C(c1cccc([N+](=O)[O-])c1)=NO2 (stereo not drawn) | -0.01 | i | i | -7 | i | i | i | i | i
CCCCN1CC[C@H]2C=CC[C@@H](C(=O)Nc3ccc(Cl)cc3Cl)[C@H]2C1=O | 0.38 | i | i | -11 | i | i | i | i | i
CSC(=S)NN=C(C)c1cccc(C)n1 | . | i | . | . | . | . | . | . | .
Cc1ccc2c(c1)N(C(=O)CCC(=O)Nc1ccccc1Cl)CC(C)O2 (stereo not drawn) | -1.7 | i | i | -11 | i | i | i | i | i
Nc1c(C(=O)N/N=C/c2cccnc2)oc2nc(-c3ccccc3)cc(-c3ccco3)c12 | 1.2 | i | 6* | -14 | -11* | i | i | i | 31%*
COc1cc(NS(=O)(=O)c2c(C)oc3c(F)c(F)c(F)c(F)c23)cc(OC)c1OC | -2.5 | i | i | -18 | i | i | . | . | .
Cc1ccc(SCC(=O)N(Cc2nc(-c3ccccc3)no2)C(C)C)cc1 | 0.01 | i | i | -9 | i | i | i | i | 28%*
Cc1ccccc1-n1ncc2c(SCC(=O)N3c4ccccc4CC3C)ncnc21 (stereo not drawn) | 0.41 | i | i | -7 | i | i | i | i | i
Cc1ccc(C)c(S(=O)(=O)C(C#N)c2nc3ccccc3nc2N2CCOCC2)c1 (stereo not drawn) | -1.2 | i | i | -6 | i | i | . | . | .
Cc1cccc(NC(=O)CSc2nc3ccccc3c(=O)n2C)c1 | -0.54 | i | i | -7 | i | i | . | . | .
CC(C)(C)n1nnnc1C(c1ccc(C(F)(F)F)cc1)N(Cc1ccc(F)cc1)Cc1ccco1 (stereo not drawn) | 1.2 | i | i | -5 | -10* | i | 42%* | i | 31%*
COn1c2c(c3c4no[n+]([O-])c4ccc31)CCCC2 | -0.25 | i | i | -4 | i | i | . | . | .
O=C(COC(=O)c1ccc(Cl)nc1)NC1CCCc2ccccc21 (stereo not drawn) | . | i | . | . | . | . | . | . | .
CCC1(c2ccccc2)NC(=O)N(CC(=O)Nc2ccc3c(C)cc(=O)oc3c2)C1=O (stereo not drawn) | -1.2 | i | i | -20 | i | i | . | . | .
CCCCCCCCCCn1c2c(c(=N)c3c1CCC3)CCC2 | -8.6* | i | 6* | 58* | -18* | i | 63%* | 86%* | 26%*
COc1ccc(CC2C(=O)NC(C)C(=O)N(C)C3Cc4ccc(cc4)Oc4cc(ccc4O)CC(C(=O)NC(C)C(=O)NC(C)C(=O)N2C)N(C)C3=O)cc1 (stereo not drawn) | . | i | . | . | . | . | . | . | .
CC(=O)N1c2ccc3ccccc3c2C(C)CC12CCCCC2 (stereo not drawn) | -0.91 | i | i | -15 | -12* | i | 68%* | i | 48%*
O=[N+]([O-])c1ccccc1-c1ccc(C(=S)N2CCN(c3ccccc3)CC2)o1 | 1.5 | i | i | -6 | i | i | i | i | i
COc1ccc(Cl)cc1NC(=O)NC(C)C | 2.1 | i | i | -10 | i | i | . | . | .
CC1Cc2ccccc2N1C(=O)C1CCCN(S(=O)(=O)c2cccc3nsnc23)C1 (stereo not drawn) | 1.5 | i | i | -10 | i | i | i | i | i
CCn1c(SCC(=O)NC(C)c2ccccc2)nc2ccccc21 (stereo not drawn) | -3.4 | i | i | -9 | i | i | . | . | .
SMILES | Kir21 block | KCNK3 inh | KCNQ1 inh | hERG protect | KCNK9 block | KCNQ1 pot | KCNK9 inh conf | Kir21 sel | KCNK9 uninduced
COc1ccc(CN(Cc2cccn2C)S(=O)(=O)c2cccc(C(F)(F)F)c2)cc1 | 0.85 | i | 6* | -10 | -8.8* | i | 46%* | i | 34%*
ON=C1CCCCCCCC1 | . | i | . | . | . | . | . | . | .
COc1cc(OC)c2c(O)c3c(c(-c4c5c(c(O)c6c(OC)cc(OC)cc46)CO[C@@H](C)[C@H]5O)c2c1)[C@H](O)[C@H](C)OC3 | -1.4 | i | i | -6 | i | i | i | i | i
CCN(CC)S(=O)(=O)c1cccc(-c2nnc(SCCCC(=O)c3ccccc3)o2)c1 | -0.96 | i | i | -19 | i | i | i | i | i
CC1CCCCN1C(=O)c1c([N+](=O)[O-])cnn1C (stereo not drawn) | 0.04 | i | i | -4 | i | i | . | . | .
Cc1cc(=O)c(C(=O)Nc2cccc(C(=O)NC3CC3)c2)nn1-c1ccccc1Cl | . | i | . | . | . | . | . | . | .
CCCCOc1c(Br)cc(CNCCCN2CCOCC2)cc1OC | -2.7 | i | i | -8 | i | i | . | . | .
Cc1ccccc1C1c2[nH]c3ccccc3c2C[C@H]2C(=O)N(C3CCN(Cc4ccccc4)CC3)CC(=O)N12 (stereo partly drawn) | -1.6 | i | i | -9 | i | i | . | . | .
O=C(Nc1ccn(CC(=O)N2CCN(c3ccccn3)CC2)c(=O)n1)OCc1ccccc1 | . | i | . | . | . | . | . | . | .
COCCCNC(=O)C1=CCN(S(=O)(=O)c2ccc(C)cc2)CC1 | -0.5 | i | i | -7 | i | i | . | . | .
CC(C)CC(=O)NC(Nc1ccccc1F)C(Cl)(Cl)Cl (stereo not drawn) | -2.5 | i | i | -6 | i | i | . | . | .
CCOC(=O)c1cc2occc2n1Cc1ccc(F)cc1 | 0.62 | i | i | -8 | -8.3* | i | i | i | 30%*
CCOc1ccc(N2CC(C(=O)Nc3ccc4c(c3)OCO4)CC2=O)cc1 (stereo not drawn) | 0.79 | i | i | -11 | i | i | i | i | i
Cc1ccccc1CC1(CO)CCCN(C(=O)c2cccc(Cl)c2)C1 (stereo not drawn) | -0.92 | i | i | -19 | i | i | i | i | 24%*
CCOc1cc(CNc2ccc(Br)cc2)cc(Br)c1OCC(=O)NC(C)(C)C | -0.15 | i | i | 2 | -9.2* | i | 47%* | i | 40%*

Compound activity (PubChem BioAssay)
